pKi: −log10 of the molar value. The source made the active and inactive calls. The calls are words filed in the database; no cut-off is given here.
Experiments:
[1] = biological target: Cruzipain (Trypanosoma cruzi) (UniProt P25779); assay: Inhibition of Trypanosoma cruzi cruzain at 10 uM preincubated for 5 mins before substrate addition by spectrophotometry; conditions: in the assay text read “spectrofluorimetry” for “spectrophotometry”
Procedure, shortened: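 Enzyme (0.8 nM) preincubated with compound 5 min in 100 mM sodium acetate pH 5.5, 5 mM DTT, with and without 0.1% Triton X-100; started with Z-FR-AMC (2.5 μM final, enzyme 0.4 nM final), 0.5% DMSO; fluorescence ex 355/em 460 nm over 5 min; duplicates, DMSO controls.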

[2] = Inhibition of beta-lactamase AmpC preincubated for 5 mins before substrate addition by spectrophotometry
Procedure, shortened: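 In 50 mM potassium phosphate pH 7.0, 1 nM enzyme incubated 5 min with compound at 10 μM (0.1% DMSO); CENTA added to 92 μM final; absorbance at 405 nm followed for 5 min; duplicates with DMSO controls.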

Homo sapiens [3] = species on record: Homo sapiens; assay: Selectivity ratio of Ki for human recombinant adenosine A1 receptor to KI for human recombinant adenosine A2A receptor
Homo sapiens [4] = species on record: Homo sapiens; assay: Selectivity ratio of Ki for human recombinant adenosine A3 receptor to KI for human recombinant adenosine A2A receptor
[5] = biological target: T1, Adenosine receptor A1 (Homo sapiens) (UniProt P30542); assay: Displacement of [3H]R-PIA from human recombinant adenosine A1 receptor expressed in CHO cells at 20 uM after 60 mins by scintillation counting; type: cell-based
T1 sequence (whole entry): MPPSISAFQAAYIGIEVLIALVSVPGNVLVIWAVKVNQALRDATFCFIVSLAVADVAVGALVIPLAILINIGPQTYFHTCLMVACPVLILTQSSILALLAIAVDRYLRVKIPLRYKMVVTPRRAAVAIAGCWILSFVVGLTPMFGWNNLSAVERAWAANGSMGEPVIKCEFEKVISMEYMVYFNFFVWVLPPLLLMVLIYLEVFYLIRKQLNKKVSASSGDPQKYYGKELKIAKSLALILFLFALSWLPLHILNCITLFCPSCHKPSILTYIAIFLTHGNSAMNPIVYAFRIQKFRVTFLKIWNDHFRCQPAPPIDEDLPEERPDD

[6] = biological target: T2, Adenosine receptor A3 (Homo sapiens) (UniProt P0DMS8); assay: Displacement of [125I]I-AB-MECA from human recombinant adenosine A3 receptor expressed in CHO cells at 20 uM after 60 mins by gamma counting
T2 sequence (whole entry): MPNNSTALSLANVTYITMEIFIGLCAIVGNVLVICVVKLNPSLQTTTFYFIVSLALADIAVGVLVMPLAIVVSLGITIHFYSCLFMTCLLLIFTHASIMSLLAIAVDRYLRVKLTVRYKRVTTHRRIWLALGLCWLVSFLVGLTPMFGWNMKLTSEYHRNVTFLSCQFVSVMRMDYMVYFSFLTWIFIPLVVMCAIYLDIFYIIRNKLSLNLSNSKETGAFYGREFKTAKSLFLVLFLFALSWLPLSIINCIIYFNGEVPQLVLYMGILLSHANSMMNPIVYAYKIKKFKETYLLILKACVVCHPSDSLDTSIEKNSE

Adenosine receptor A2a = Adenosine receptor A2a (Homo sapiens, UniProt P29274); assay: Displacement of [3H]CGS21680 from human recombinant adenosine A2A receptor expressed in HEK293 cells after 60 mins by scintillation counting; type: cell-based
[7] = Colloidal aggregation at 10 uM by dynamic light scattering assay; type: physicochemical
Procedure, shortened: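 Compounds diluted from concentrated DMSO stocks into filtered 50 mM KPi, pH 7.0; particle formation checked by dynamic light scattering with 826.6 nm laser at 100% power, detector angle 90°.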

Adenosine receptor A2a, sequence (P29274 whole entry): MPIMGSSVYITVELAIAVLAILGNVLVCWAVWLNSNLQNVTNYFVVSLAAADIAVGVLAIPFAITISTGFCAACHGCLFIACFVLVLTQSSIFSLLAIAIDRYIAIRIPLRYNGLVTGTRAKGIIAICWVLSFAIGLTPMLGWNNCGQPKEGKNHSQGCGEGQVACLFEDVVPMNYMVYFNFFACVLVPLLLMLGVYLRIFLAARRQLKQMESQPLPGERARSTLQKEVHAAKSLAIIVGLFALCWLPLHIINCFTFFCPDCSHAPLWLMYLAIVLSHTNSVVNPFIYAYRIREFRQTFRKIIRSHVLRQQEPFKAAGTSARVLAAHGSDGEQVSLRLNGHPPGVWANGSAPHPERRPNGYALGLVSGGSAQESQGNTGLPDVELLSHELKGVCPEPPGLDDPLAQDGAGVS
Cruzipain (Trypanosoma cruzi), sequence (P25779 123-467 limits assumed): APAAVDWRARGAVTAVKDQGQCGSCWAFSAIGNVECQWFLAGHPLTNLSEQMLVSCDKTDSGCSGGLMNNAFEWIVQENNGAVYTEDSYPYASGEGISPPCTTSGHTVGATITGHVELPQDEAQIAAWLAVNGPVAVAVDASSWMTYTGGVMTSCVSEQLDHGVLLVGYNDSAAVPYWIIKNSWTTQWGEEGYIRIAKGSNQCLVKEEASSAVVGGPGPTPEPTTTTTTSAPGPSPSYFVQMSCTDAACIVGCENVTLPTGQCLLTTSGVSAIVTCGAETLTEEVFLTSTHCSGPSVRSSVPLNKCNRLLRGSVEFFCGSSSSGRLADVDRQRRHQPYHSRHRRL

For `Cc1cc(C)nc(NC(=N)NCCc2c[nH]c3ccc(F)cc23)n1`, the Activity [1] was “Active”, the inhibition [2] was “inactive” and the Ratio Ki (Homo sapiens [3]) was 50. The Ratio Ki (Homo sapiens [4]) was 50, the Activity [5] was 25% and the Activity [6] was 18%.
For `Cc1cccc(O[C@H](C)C(=O)Nc2nc(-c3ccccc3)n[nH]2)c1`, the Activity [1] was “inactive” and the inhibition [2] was “inactive”.
Work on `Cc1cc(C)nc(NC(=N)NCCc2c[nH]c3ccccc23)n1` yielded an Activity [5] of 19%, a pKi (Adenosine receptor A2a) of 6.40 and an Activity [6] of 16%.
With `COc1ccc2c(c1)oc1c(-c3ccncc3)c(C#N)c(N)c(C#N)c12` the Activity [1] was “inactive”, the Activity [5] was 5% and the pKi (Adenosine receptor A2a) was 5.57. For the same compound, the Activity [7] was “Not Active” and the Activity [6] was 28%.
With `Cc1cc(C)nc(NC(=N)NCCc2ccsc2)n1` the Activity [5] was 3% and the Activity [6] was 21%.
In the case of `N=C(NCCc1c[nH]c2ccccc12)Nc1ncccn1`, the Activity [5] was 4% and the Activity [6] was 8%.
Work on `COc1ccc2c(CCNC(=N)Nc3nc(C)cc(C)n3)c[nH]c2c1` yielded an Activity [5] of 5%, a pKi (Adenosine receptor A2a) of 6.22 and an Activity [6] of 20%.
With `COc1ccc(CCNC(=N)Nc2nc(C)cc(C)n2)cc1` the Activity [5] was 10%, the pKi (Adenosine receptor A2a) was 6.05 and the Activity [6] was 9%.
With `Cc1cc(C)nc(NC(N)=NCCc2c[nH]c3ccc(F)cc23)n1` the pKi (Adenosine receptor A2a) was 6.70 and the Activity [7] was “Active”.
With `Cc1cc(C)nc(NC(N)=NCCc2ccsc2)n1` the pKi (Adenosine receptor A2a) was 6.40.
With `CNc1ccccc1C(=O)/N=C(\N)Nc1nc(C)c2ccccc2n1` the Activity [5] was 15%, the pKi (Adenosine receptor A2a) was 5.06 and the Activity [6] was 8%.
With `COc1ccc(-c2cc(=O)[nH]c(Nc3ccccc3)n2)cc1OC` the Activity [5] was 4%, the pKi (Adenosine receptor A2a) was 5.44 and the Activity [6] was 37%.
For `NC(=NCCc1c[nH]c2ccccc12)Nc1ncccn1`, the pKi (Adenosine receptor A2a) was 5.23.
For `Cc1ccc2nc(Nc3nc(C)cc(C)n3)[nH]c2c1`, the Activity [1] was “inactive”, the Activity [5] was 12% and the pKi (Adenosine receptor A2a) was 5.89. For the same compound, the Activity [7] was “Not Active” and the Activity [6] was 15%.
In the case of `Cc1cccc(O[C@H](C)C(=O)Nc2nnc(-c3ccccc3)[nH]2)c1`, the Activity [7] was “Not Active”.
Compound `Cc1cccc(Nc2nc3c([nH]2)c(=O)n(C)c(=O)n3C)c1` has an Activity [5] of 6%, a pKi (Adenosine receptor A2a) of 5.92 and an Activity [6] of 17%.

Source: ChEMBL document CHEMBL1157745, “Structure-based discovery of A2A adenosine receptor ligands” (J Med Chem, 2010)
